In ChEMBL document CHEMBL4196145, “Antitumor Activity of Diterpenoids from Jatropha gossypiifolia: Cell Cycle Arrest and Apoptosis-Inducing Activity in RKO Colon Cancer Cells” (J Nat Prod, 2018):
Activity calls are given as the source filed them. No cut-off for these calls is given here.

What was measured:
[1] = system: RKO; assay: Growth inhibition of human RKO cells after 48 hrs by CCK-8 assay; type: functional, cell-based
Summary of the method: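 CCK-8 (WST-8) was then added for 1 h at 37 °C and optical density read at 450 nm. Survival was expressed relative to untreated control wells and IC50 calculated. Three independent experiments.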

[2] = system: LoVo; assay: Growth inhibition of human LoVo cells after 48 hrs by CCK-8 assay; type: functional, cell-based
[3] = system: RKO; assay: Cell cycle arrest in human RKO cells assessed as accumulation at G1 phase at 10.2 uM after 24 hrs by propidium iodide staining based flow cytometry (reference value: 51.13%); type: functional
[4] = system: RKO; assay: Cell cycle arrest in human RKO cells assessed as accumulation at G2/M phase at 10.2 uM after 24 hrs by propidium iodide staining based flow cytometry (reference value: 10.97%); type: functional
[5] = system: RKO; assay: Cell cycle arrest in human RKO cells assessed as accumulation at S phase at 10.2 uM after 24 hrs by propidium iodide staining based flow cytometry (reference value: 37.89%); type: functional
[6] = system: RKO; assay: Cell cycle arrest in human RKO cells assessed as accumulation at G1 phase at 20.4 uM after 24 hrs by propidium iodide staining based flow cytometry (reference value: 51.13%); type: functional
[7] = system: RKO; assay: Cell cycle arrest in human RKO cells assessed as accumulation at G2/M phase at 20.4 uM after 24 hrs by propidium iodide staining based flow cytometry (reference value: 10.97%); type: functional
[8] = system: RKO; assay: Cell cycle arrest in human RKO cells assessed as accumulation at S phase at 20.4 uM after 24 hrs by propidium iodide staining based flow cytometry (reference value: 37.89%); type: functional
[9] = system: RKO; assay: Induction of apoptosis in human RKO cells assessed as viable cells at 10.2 uM after 24 hrs by annexin V-FITC/propidium iodide staining based flow cytometry (reference value: 94.1%); type: functional; conditions: read-out: Activity
[10] = system: RKO; assay: Induction of apoptosis in human RKO cells assessed as early apoptotic cells at 10.2 uM after 24 hrs by annexin V-FITC/propidium iodide staining based flow cytometry (reference value: 1.98%); type: functional
[11] = system: RKO; assay: Induction of apoptosis in human RKO cells assessed as late apoptotic cells at 10.2 uM after 24 hrs by annexin V-FITC/propidium iodide staining based flow cytometry (reference value: 3.91%); type: functional
[12] = system: RKO; assay: Induction of apoptosis in human RKO cells assessed as necrotic cells at 10.2 uM after 24 hrs by annexin V-FITC/propidium iodide staining based flow cytometry (reference value: 0.035%); type: functional
[13] = system: RKO; assay: Induction of apoptosis in human RKO cells assessed as viable cells at 20.4 uM after 24 hrs by annexin V-FITC/propidium iodide staining based flow cytometry (reference value: 94.1%); type: functional; conditions: read-out: Activity
[14] = system: RKO; assay: Induction of apoptosis in human RKO cells assessed as early apoptotic cells at 20.4 uM after 24 hrs by annexin V-FITC/propidium iodide staining based flow cytometry (reference value: 1.98%); type: functional
[15] = system: RKO; assay: Induction of apoptosis in human RKO cells assessed as late apoptotic cells at 20.4 uM after 24 hrs by annexin V-FITC/propidium iodide staining based flow cytometry (reference value: 3.91%); type: functional
[16] = system: RKO; assay: Induction of apoptosis in human RKO cells assessed as necrotic cells at 20.4 uM after 24 hrs by annexin V-FITC/propidium iodide staining based flow cytometry (reference value: 0.035%); type: functional
[17] = system: RKO; assay: Induction of apoptosis in human RKO cells at 5.2 uM after 24 hrs by DAPI staining based fluorescence microscopy; type: functional, cell-based
[18] = system: RKO; assay: Induction of apoptosis in human RKO cells assessed as nuclear condensation at 2.6 to 5.2 uM after 24 hrs by DAPI staining based fluorescence microscopy; type: functional, cell-based
[19] = system: RKO; assay: Induction of apoptosis in human RKO cells assessed as nuclear fragmentation at 2.6 to 5.2 uM after 24 hrs by DAPI staining based fluorescence microscopy; type: functional, cell-based
[20] = system: RKO; assay: Antimigratory activity against human RKO cells at 2.6 to 5.2 uM after 48 hrs by wound healing based inverted microscopy; type: functional, cell-based
Summary of the method: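 Scratch-wound assay. RKO monolayers above 90% confluence were scratched with a sterile pipette tip and debris rinsed off with PBS. Cells were then kept in MEM with 2% FBS at 37 °C with compound, DMSO vehicle or 5-FU. Wounds were photographed by inverted microscopy at 0 and 48 h, and scratch area was compared with the original wound.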

[21] = system: RKO; assay: Cell cycle arrest in human RKO cells assessed as accumulation at G1 phase at 2.6 uM after 24 hrs by propidium iodide staining based flow cytometry (reference value: 51.13%); type: functional
[22] = system: RKO; assay: Cell cycle arrest in human RKO cells assessed as accumulation at G2/M phase at 2.6 uM after 24 hrs by propidium iodide staining based flow cytometry (reference value: 10.97%); type: functional
[23] = system: RKO; assay: Cell cycle arrest in human RKO cells assessed as accumulation at S phase at 2.6 uM after 24 hrs by propidium iodide staining based flow cytometry (reference value: 37.89%); type: functional
[24] = system: RKO; assay: Cell cycle arrest in human RKO cells assessed as accumulation at G1 phase at 5.2 uM after 24 hrs by propidium iodide staining based flow cytometry (reference value: 51.13%); type: functional
[25] = system: RKO; assay: Cell cycle arrest in human RKO cells assessed as accumulation at G2/M phase at 5.2 uM after 24 hrs by propidium iodide staining based flow cytometry (reference value: 10.97%); type: functional
[26] = system: RKO; assay: Cell cycle arrest in human RKO cells assessed as accumulation at S phase at 5.2 uM after 24 hrs by propidium iodide staining based flow cytometry (reference value: 37.89%); type: functional
[27] = system: RKO; assay: Induction of apoptosis in human RKO cells assessed as viable cells at 2.6 uM after 24 hrs by annexin V-FITC/propidium iodide staining based flow cytometry (reference value: 94.1%); type: functional; conditions: read-out: Activity
Summary of the method: (§1)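 Annexin V-FITC/PI kit assay. RKO cells were treated for 24 h at 37 °C with compound, DMSO or 5-FU, collected and washed twice with PBS. They were resuspended in binding buffer and stained with annexin V-FITC and PI for 20 min at 37 °C in the dark. Flow cytometry was run immediately, with viable, early/late apoptotic and necrotic fractions read.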

[28] = system: RKO; assay: Induction of apoptosis in human RKO cells assessed as early apoptotic cells at 2.6 uM after 24 hrs by annexin V-FITC/propidium iodide staining based flow cytometry (reference value: 1.98%); type: functional; summary of the method: as §1
[29] = system: RKO; assay: Induction of apoptosis in human RKO cells assessed as late apoptotic cells at 2.6 uM after 24 hrs by annexin V-FITC/propidium iodide staining based flow cytometry (reference value: 3.91%); type: functional; summary of the method: as §1
[30] = system: RKO; assay: Induction of apoptosis in human RKO cells assessed as necrotic cells at 2.6 uM after 24 hrs by annexin V-FITC/propidium iodide staining based flow cytometry (reference value: 0.035%); type: functional; summary of the method: as §1
[31] = system: RKO; assay: Induction of apoptosis in human RKO cells assessed as viable cells at 5.2 uM after 24 hrs by annexin V-FITC/propidium iodide staining based flow cytometry (reference value: 94.1%); type: functional; conditions: read-out: Activity; summary of the method: as §1
[32] = system: RKO; assay: Induction of apoptosis in human RKO cells assessed as early apoptotic cells at 5.2 uM after 24 hrs by annexin V-FITC/propidium iodide staining based flow cytometry (reference value: 1.98%); type: functional; summary of the method: as §1
[33] = system: RKO; assay: Induction of apoptosis in human RKO cells assessed as late apoptotic cells at 5.2 uM after 24 hrs by annexin V-FITC/propidium iodide staining based flow cytometry (reference value: 3.91%); type: functional; summary of the method: as §1
[34] = system: RKO; assay: Induction of apoptosis in human RKO cells assessed as necrotic cells at 5.2 uM after 24 hrs by annexin V-FITC/propidium iodide staining based flow cytometry (reference value: 0.035%); type: functional; summary of the method: as §1
[35] = system: RKO; assay: Induction of apoptosis in human RKO cells after 24 hrs by annexin V-FITC/propidium iodide staining based flow cytometry; type: functional, cell-based; summary of the method: as §1

Compound: C=C(C)[C@@H]1/C=C/[C@@H](C)C(=O)[C@H]2C[C@@H](C)[C@@H](O)/C2=C/[C@@H](C)C(=O)C1
- growth inhibition (GI) [1]: inactive
- growth inhibition (GI) [2]: inactive

Compound: CC(=O)O[C@H]1/C2=C/[C@@H](C)C(=O)C[C@H]3[C@@H](/C=C(\C)C(=O)[C@H]2C[C@H]1C)C3(C)C
- growth inhibition (GI) [1]: inactive
- growth inhibition (GI) [2]: inactive

Compound: C/C1=C/C2=C(C[C@H](C)C2)C(=O)[C@@]2(C)C(=O)CC(C)(C)[C@@H]2CC1=O
- growth inhibition (GI) [1]: inactive
- growth inhibition (GI) [2]: inactive

Compound: CC(=O)O[C@H]1/C2=C/[C@@H](C)C(=O)C[C@H]3[C@@H](C[C@@H](C)C(=O)[C@H]2C[C@H]1C)C3(C)C
- growth inhibition (GI) [1]: inactive
- growth inhibition (GI) [2]: inactive

Compound: C=C(C)[C@@H]1/C=C/[C@@H](C)C(=O)[C@H]2C[C@@H](C)[C@@H](OC(C)=O)/C2=C/[C@@H](C)C(=O)C1
- growth inhibition (GI) [1]: inactive
- growth inhibition (GI) [2]: inactive

Compound: CC(=O)O[C@H]1/C2=C/[C@@H](C)C(=O)C[C@H]3[C@@H](/C=C(\C)C(=O)[C@@]2(O)C[C@H]1C)C3(C)C
- growth inhibition (GI) [1]: inactive
- growth inhibition (GI) [2]: inactive

Compound: O=c1[nH]cc(F)c(=O)[nH]1 [FLUOROURACIL]
- IC50 [1]: 10.2 µM
- IC50 [2]: 11.5 µM
- Activity [3]: 62.56%
- Activity [4]: 21.47%
- Activity [5]: 15.97%
- Activity [6]: 66.4%
- Activity [7]: 21.48%
- Activity [8]: 12.12%
- viability at 10.2 µM [9]: 69.2%
- Activity [10]: 9.75%
- Activity [11]: 20.8%
- Activity [12]: 0.289%
- viability at 20.4 µM [13]: 51.7%
- Activity [14]: 11.6%
- Activity [15]: 36.7%
- Activity [16]: 0.065%

Compound: C/C1=C/C2=C(C[C@@H](C)C2)C(=O)[C@@]2(C)C(=O)CC(C)(C)[C@@H]2CC1=O
- growth inhibition (GI) [1]: inactive
- growth inhibition (GI) [2]: inactive

Compound: CC1=C2CC(C)(C)/C=C/C(=O)/C(C)=C\C3=C[C@H](C)C[C@]3(O2)C1=O [JATROPHONE]
- IC50 [1]: 8 µM
- IC50 [2]: 18.6 µM

Compound: CC(=O)O[C@H]1C2=C[C@@H](C)C(=O)[C@H]3[C@H]4[C@@H](C[C@@H](C)[C@]3(O)[C@H]2C[C@H]1C)C4(C)C
- growth inhibition (GI) [1]: inactive
- growth inhibition (GI) [2]: inactive

Compound: C=C1CC[C@H]2[C@@H](c3c(C)c(O)c4c(c31)C(=O)[C@@H](C)C4)C2(C)C
- growth inhibition (GI) [1]: inactive
- growth inhibition (GI) [2]: inactive

Compound: C=C(C)[C@@H]1/C=C/[C@@H](C)C(=O)[C@H]2C[C@@H](C)[C@@H](OC(C)=O)[C@H]2/C=C(/C)C(=O)C1
- growth inhibition (GI) [1]: inactive
- growth inhibition (GI) [2]: inactive

Compound: C=C1CC[C@H]2[C@@H](c3c(C)c(O)c4c(c31)C(=O)[C@H](C)C4)C2(C)C
- growth inhibition (GI) [1]: inactive
- growth inhibition (GI) [2]: inactive

Compound: C=C(C)[C@@H]1/C=C/[C@@H](C)C(=O)[C@H]2C[C@@H](C)[C@@H](OC(C)=O)/C2=C/[C@](C)(O)C(=O)C1
- growth inhibition (GI) [1]: inactive
- growth inhibition (GI) [2]: inactive

Compound: C=C1CC[C@@H](C(=C)C)[C@@H]2C=C(C)C(=O)C3=C(C(=O)[C@@H](C)[C@H]3O)[C@@H]12
- IC50 [1]: 2.6 µM
- IC50 [2]: 14.5 µM
- Activity [17]: Active
- Activity [18]: Active
- Activity [19]: Active
- Activity [20]: Active
- Activity [21]: 44.03%
- Activity [22]: 18.3%
- Activity [23]: 37.68%
- Activity [24]: 36.06%
- Activity [25]: 25.76%
- Activity [26]: 38.18%
- viability at 2.6 µM [27]: 59.9%
- Activity [28]: 12.1%
- Activity [29]: 27.6%
- Activity [30]: 0.404%
- viability at 5.2 µM [31]: 9.5%
- Activity [32]: 21.5%
- Activity [33]: 68.2%
- Activity [34]: 0.811%
- Activity [35]: Dose-dependent effect

Compound: C/C1=C/[C@]23O[C@H]2[C@H](C)CC3C(=O)[C@]2(C)C(=O)CC(C)(C)[C@H]2CC1=O (stereo not given in full)
- growth inhibition (GI) [1]: inactive
- growth inhibition (GI) [2]: inactive
